Data from ChEMBL document CHEMBL1154857, “Antimycobacterial flavonoids from the leaf extract of Galenia africana” (J Nat Prod, 2009).
pIC50: −log10 of the molar value. Converted amounts (≈) assume the structure as drawn. The source made the active and inactive calls. The calls are words filed in the database; no cut-off is given here.

System: Mycobacterium tuberculosis
Test: Antitubercular activity against Mycobacterium tuberculosis H37Rv infected in human U937 cells by radiometric method
Format: functional, U-937
Conditions: not given

Compared with `NNC(=O)c1ccncc1` [ISONIAZID], `O=C(/C=C/c1ccccc1)c1ccc(O)cc1O` [2',4'-DIHYDROXYCHALCONE] is 67-fold higher in MIC: 2.9 µM (≈ 0.398 µg/mL) for the first, 195 µM (≈ 46.9 µg/mL) for the second.

Compared with `O=C(/C=C/c1cccc(O)c1)c1ccc(O)cc1O`, `O=C1C[C@@H](c2ccccc2O)Oc2cc(O)cc(O)c21` is 2-fold higher in MIC: 184 µM (≈ 47.1 µg/mL) for the first, 368 µM (≈ 100 µg/mL) for the second.

`O=C(/C=C/c1ccccc1)c1ccc(O)cc1O` [2',4'-DIHYDROXYCHALCONE] and `O=C(/C=C/c1cccc(O)c1)c1ccc(O)cc1O` are within 1.5-fold of each other in MBC: 416 µM (≈ 100 µg/mL) for the first, 368 µM (≈ 94.2 µg/mL) for the second.

Work on `O=C1C[C@@H](c2ccccc2O)Oc2cc(O)cc(O)c21` yielded an MBC of 735 µM (≈ 200 µg/mL).

Target: Mycothione reductase (Mycobacterium tuberculosis) (UniProt P9WHH3)
Test: Inhibition of Mycobacterium tuberculosis mycothiol disulfide reductase assessed as NADPH oxidation at 800 uM by Ellmans reagent method
Conditions: not given
How it was run: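 M. tuberculosis mycothiol disulfide reductase (NADPH-dependent) used with the mycothiol analogue BnOMSH as substrate. Activity was followed as the increase in absorbance at […] from reduction of Ellman's reagent by the BnOMSH formed.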

Sequence of Mycothione reductase (Mycobacterium tuberculosis) (P9WHH3 whole entry): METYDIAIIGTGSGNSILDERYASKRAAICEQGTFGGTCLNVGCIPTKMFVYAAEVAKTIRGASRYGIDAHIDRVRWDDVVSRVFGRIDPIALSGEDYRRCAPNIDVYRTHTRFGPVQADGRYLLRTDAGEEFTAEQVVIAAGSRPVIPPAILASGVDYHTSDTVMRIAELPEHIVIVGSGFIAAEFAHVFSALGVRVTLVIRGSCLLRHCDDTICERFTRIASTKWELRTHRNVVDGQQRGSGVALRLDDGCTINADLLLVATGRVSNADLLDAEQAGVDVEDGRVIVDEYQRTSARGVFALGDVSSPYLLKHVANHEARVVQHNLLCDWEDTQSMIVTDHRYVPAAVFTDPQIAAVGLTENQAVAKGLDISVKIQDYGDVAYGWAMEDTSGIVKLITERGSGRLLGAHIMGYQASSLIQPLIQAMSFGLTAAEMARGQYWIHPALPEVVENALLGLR

`O=C(/C=C/c1ccccc1)c1ccc(O)cc1O` [2',4'-DIHYDROXYCHALCONE] was tested, and the inhibition was “inactive”.
For `O=C(/C=C/c1cccc(O)c1)c1ccc(O)cc1O`, the inhibition was “inactive”.
For `O=C1C[C@@H](c2ccccc2O)Oc2cc(O)cc(O)c21`, the inhibition was “inactive”.

System: Mycolicibacterium smegmatis
Test: Antibacterial activity against Mycobacterium smegmatis MC2 155 by microplate dilution method
Format: functional
Conditions: str. MC2 155
How it was run: (§1)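 M. smegmatis MC2 155 tested by microplate broth dilution. Highest concentration tested was 620.0 µg/mL. Read-out was MIC, and MBC where determined.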

First: O=C(O)c1cn(C2CC2)c2cc(N3CCNCC3)c(F)cc2c1=O [CIPROFLOXACIN]
Second: O=C1C[C@@H](c2ccccc2O)Oc2cc(O)cc(O)c21
The MBC of the first is 200-fold lower: 2.2 µM (≈ 0.729 µg/mL) for the first, 441 µM (≈ 120 µg/mL) for the second.

`O=C(/C=C/c1ccccc1)c1ccc(O)cc1O` [2',4'-DIHYDROXYCHALCONE] gave an MBC of 234 µM (≈ 56.3 µg/mL).

Compared with `O=C(O)c1cn(C2CC2)c2cc(N3CCNCC3)c(F)cc2c1=O` [CIPROFLOXACIN], `O=C1C[C@@H](c2ccccc2O)Oc2cc(O)cc(O)c21` is 73-fold higher in MIC: 1.5 µM (≈ 0.497 µg/mL) for the first, 110 µM (≈ 30 µg/mL) for the second.

Work on `O=C(/C=C/c1ccccc1)c1ccc(O)cc1O` [2',4'-DIHYDROXYCHALCONE] yielded an MIC of 469 µM (≈ 113 µg/mL).

System: U-937
Test: Cytotoxicity against human U937 cells
Format: cell-based
Conditions: not given

Going from `COc1cccc2c1C(=O)c1c(O)c3c(c(O)c1C2=O)C[C@@](O)(C(=O)CO)C[C@@H]3O[C@H]1C[C@H](N)[C@H](O)[C@H](C)O1` [DOXORUBICIN] to `COc1c(O)ccc(C(=O)/C=C/c2cccc(O)c2)c1O`, the pIC50 falls from 5.96 to 3.48 (2.48 log units).

Compared with `O=C(/C=C/c1ccccc1)c1ccc(O)cc1O` [2',4'-DIHYDROXYCHALCONE], `O=C(/C=C/c1cccc(O)c1)c1ccc(O)cc1O` is 0.72 log units lower in pIC50: 4.10 for the first, 3.38 for the second.

Molecule `O=C1C[C@@H](c2ccccc2O)Oc2cc(O)cc(O)c21` has a pIC50 of 3.96.

System: Mycobacterium tuberculosis
Test: Antitubercular activity against Mycobacterium tuberculosis H37Rv infected in human U937 cells at MBC by radiometric method
Format: functional, U-937
Conditions: not given

`O=C(/C=C/c1ccccc1)c1ccc(O)cc1O` [2',4'-DIHYDROXYCHALCONE] and `O=C(/C=C/c1cccc(O)c1)c1ccc(O)cc1O` are the same in “inhibition (INH)” value: 99.5% for the first, 99.5% for the second.

`O=C1C[C@@H](c2ccccc2O)Oc2cc(O)cc(O)c21` was tested, and the “inhibition (INH)” value was 99.5%.

System: Mycolicibacterium smegmatis
Test: Antibacterial activity against Mycobacterium smegmatis MC2 155 at 620 ug/ml by microplate dilution method
Format: functional, organism-based
Conditions: str. MC2 155
How it was run: as §1

In the case of `O=C(/C=C/c1cccc(O)c1)c1ccc(O)cc1O`, the MIC was “inactive”.

System: Mycobacterium tuberculosis
Test: Antitubercular activity against Mycobacterium tuberculosis H37Rv by radiometric method
Format: functional
Conditions: not given
How it was run: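 M. tuberculosis H37Rv (ATCC […], drug-susceptible) tested by the radiometric BACTEC method. MIC was judged from ΔGI against a control vial inoculated at 10⁻² dilution. MBC was also determined. Highest concentration tested was 620.0 µg/mL.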

First: NNC(=O)c1ccncc1 [ISONIAZID]
Second: O=C(/C=C/c1ccccc1)c1ccc(O)cc1O [2',4'-DIHYDROXYCHALCONE]
The MIC of the first is 140-fold lower: 1.4 µM (≈ 0.192 µg/mL) for the first, 195 µM (≈ 46.9 µg/mL) for the second.

`O=C(/C=C/c1cccc(O)c1)c1ccc(O)cc1O` and `O=C1C[C@@H](c2ccccc2O)Oc2cc(O)cc(O)c21` are within 1.5-fold of each other in MIC: 417 µM (≈ 107 µg/mL) for the first, 368 µM (≈ 100 µg/mL) for the second.
